From publication PMC8419008 (Structure (London, England : 1993), 2021)
Numbering of substitutions follows the chain as printed. Entries after “also recorded” stand apart in the source; their conditions may differ.

Columns and labels:
PHA7 (PLEKHA7 PH domain) = target: T1, PHA7 (PLEKHA7 PH domain) (Homo sapiens, UniProt Q6IQ23); test: Liposome co-sedimentation assay; format: binding; conditions: pure diC16-PC liposomes or liposomes containing 10% molar diC16-PIP; SDS-PAGE
T1 sequence (Q6IQ23 164-285): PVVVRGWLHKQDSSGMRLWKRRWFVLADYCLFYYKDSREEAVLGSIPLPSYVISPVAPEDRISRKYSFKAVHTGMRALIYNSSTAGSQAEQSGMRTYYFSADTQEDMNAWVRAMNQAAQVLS
Procedure, shortened: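 Small unilamellar vesicles made by bath sonication until translucent, from 100% diC16-PC or 9/1 diC16-PC/diC16-PI(4,5)P2 at 3 mg/mL. 200 uL vesicles mixed with 20 uM PH domain solution, 2 h at room temperature. Airfuge spin at 91,000 rpm for 20 h; supernatant and pellet analysed by SDS-PAGE.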

[1] = target: T2, PHA7 (PLEKHA7 PH domain, wild-type) (Homo sapiens, UniProt Q6IQ23); test: 1H/15N HSQC NMR chemical shift perturbation of 15N-labeled PHA7; format: binding; conditions: 15°C; for NMR spectral change of PHA7 on incubation with nanodiscs: 1.5 molar equivalents of nanodiscs, 100% diC16-PC or 10% molar diC16-PIP; for NMR spectral perturbation / binding of PHA7: soluble or short-chain ligand, 1.5 molar equivalents
T2 sequence (Q6IQ23 164-285): T1 sequence (Q6IQ23 164-285)
Procedure, shortened: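 Human PLEKHA7 PH domain expressed as a GST fusion in E. coli BL21 in M9 with (15NH4)2SO4, then cleaved with HRV 3C, purified by cation exchange and gel filtration. Added directly to preformed MSP1D1Δh5 nanodiscs (100% diC16-PC, or 9/1 diC16-PC with diC16-PI(3,4,5)P3, -PI(4,5)P2 or -PI(3,4)P2). Read-out: 1H/15N chemical shift perturbations.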

[2] = target: T3, PLEKHA7 PH domain (PHA7, wild-type) (Homo sapiens, UniProt Q6IQ23); test: ITC titration of wild-type PHA7 with soluble IP headgroups or PIP nanodiscs; conditions: read-out: ITC Kd, PHA7; soluble IP headgroups; 23°C; single-site binding model; average of triplicate
T3 sequence (Q6IQ23 164-285): T1 sequence (Q6IQ23 164-285)

[3] = target: T4, PHA7-D175K (PLEKHA7 PH domain mutant) (Homo sapiens, UniProt Q6IQ23, D175K); test: ITC titration of mutant PHA7-D175K with soluble IP headgroups or PIP nanodiscs; format: binding; conditions: soluble IP headgroups; for Kd: read-out: ITC Kd, PHA7-D175K, 23°C, single-site binding model, average of triplicate; for greater affinity of PHA7-D175K compared to wild-type: ITC
T4 sequence (Q6IQ23 164-285 D175K): T1 sequence (Q6IQ23 164-285) with D12K
Procedure, shortened: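 ITC run at 23°C in 15 mM Tris pH 7.6, 70 mM NaCl, 0.5 mM TCEP. Cell held 50 μM protein; syringe held 0.5 mM soluble IP headgroup. Protein concentration was set by A280. Integrated heats were fitted to a single-site binding model to obtain dissociation constants.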

Molecule	co-sedimentation of PHA7 with liposomes (PHA7 (PLEKHA7 PH domain))	NMR spectral change of PHA7 on incubation with nanodiscs [1]	NMR spectral perturbation / binding of PHA7 [1]	Kd [2] [µM]	Kd [3] [µM]	greater affinity of PHA7-D175K compared to wild-type [3]
phosphatidyl inositol (3,4,5) triphosphate [PI(3,4,5)P3]	abundant co-sedimentation	effectively obliterated				
CCCCCCCC(=O)OC[C@H](COP(=O)(O)OC1[C@H](O)[C@H](O)C(O)[C@H](O)[C@H]1O)OC(=O)CCCCCCC (stereo partly drawn) [diC8-PI]			no perturbations; also recorded: does not bind			
O=P(O)(O)OC1[C@H](O)[C@H](OP(=O)(O)O)C(OP(=O)(O)O)[C@H](OP(=O)(O)O)[C@H]1O (stereo partly drawn) [IP(3,4,5)P3, inositol (1,3,4,5) tetraphosphate]			weak binding interaction with fast exchange binding dynamics	30.1 ± 2.3	3.5 ± 0.5	nine-fold
O=P(O)(O)O[C@@H]1[C@H](O)[C@H](O)[C@@H](OP(=O)(O)O)[C@H](OP(=O)(O)O)[C@H]1O [IP(4,5)P2, inositol (1,4,5) triphosphate]				30.5 ± 0.6	10.7 ± 0.2	three-fold
CCCCCCCCCCCCCCCC(=O)OC[C@H](COP(=O)([O-])OCC[N+](C)(C)C)OC(=O)CCCCCCCCCCCCCCC [diC16-PC, dipalmitoyl-phosphatidyl-choline]	does not sediment	no detectable NMR spectral changes				
